Test results from ChEMBL document CHEMBL3102711 (Eur J Med Chem, 2014).
Calls of active or inactive are those of the source. The calls are words filed in the database; no cut-off is given here.

What was measured:
[1] = (§1) Antiproliferative activity against human DG75 cells after 72 hrs by Alamar blue assay; format: functional, cell-based; details: DG-75, 72 h
[2] = Antiproliferative activity against human MUTU-I cells after 24 hrs by Alamar blue assay; format: functional, cell-based
MUTU-I [3] = test: (§2) Induction of apoptosis in human MUTU-I cells assessed as accumulation at pre-G1 phase at 10 uM after 24 hrs using propidium iodide staining by FACS analysis; format: functional
In short: (§3)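 Cells (7.5×10^5 per 5 mL) were treated, then washed in cold PBS and fixed overnight at 4 °C in 70% ethanol. They were stained with RNase A and propidium iodide for 30 min at 37 °C in the dark. Flow cytometry counted 10,000 gated cells, and the pre-G1 fraction was scored.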

HL-60 [4] = test: Induction of apoptosis in human HL60 cells expressing p-glycoprotein; format: functional, cell-based
HL-60 [5] = test: Induction of apoptosis in human HL60 cells expressing BCRP; format: functional, cell-based
MUTU-I [6] = test: Induction of apoptosis in human MUTU-I cells assessed as activation of caspase 3 and 7 at 10 uM after 8 hrs by Apotox-Glo Triplex assay; format: functional, cell-based
In short: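 Cells were seeded at 10,000/well and treated at 10 µM for 8 h. Caspase-Glo reagent (Apotox-Glo Triplex) was added, followed by brief orbital shaking and 30 min at room temperature, then a luminescence read. Vinblastine 100 nM was the positive control, with a Student's t-test against vehicle.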

PBMC = test: Antiproliferative activity against human PBMC at 10 uM after 24 hrs by Alamar blue assay; format: cell-based
In short: (§4)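 Cells were treated with a single 10 µM dose for 24 h. PBMCs came from healthy-donor blood by Ficoll density separation and were kept in IMDM with 10% FBS. Viability was read by Alamar Blue fluorescence (590 nm, ex 544 nm) against untreated cells. Three independent experiments were run, with a Student's t-test against vehicle.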

HL-60 [7] = test: Induction of apoptosis in human HL60 cells; format: functional, cell-based
DG-75 [8] = test: as §1; format: functional, cell-based
[9] = as §2; format: functional; in short: as §3
DG-75 [10] = test: Antiproliferative activity against human DG75 cells at 10 uM after 24 hrs by Alamar blue assay
MUTU-I [11] = test: Antiproliferative activity against human MUTU-I cells at 10 uM after 24 hrs by Alamar blue assay; format: functional; in short: as §4

Compound | EC50 [1] [µM] | EC50 [2] [µM] | also measured
CNC(C)/C=C/c1c2ccccc2cc2ccccc12 (configuration not stated) | > 100 | 62.9 | –
N#CC1CC2c3ccccc3C1(/C=N/OC(=O)c1ccccc1)c1ccccc12 (configuration not stated) | 95.3 | 80.5 | –
CC(=O)/C=C/c1c2ccccc2cc2ccccc12 | 7.6 | 21.8 | –
CN1CCN(C(=O)/C=C/c2c3ccccc3cc3ccccc23)CC1 | 62.1 | 7.6 | Activity (MUTU-I [3]): inactive; Activity (HL-60 [4]): inactive; Activity (HL-60 [5]): inactive; Activity (MUTU-I [6]): inactive; Activity (PBMC): Non-toxic; Activity (HL-60 [7]): inactive
CCNCC1CC2c3ccccc3C1c1ccccc12 (configuration not stated) | > 100 | > 100 | –
CNC(=O)/C=C/C12c3ccccc3C(CC1C#N)c1ccccc12 (configuration not stated) | > 100 | > 100 | –
CN(CC1=CC2c3ccccc3C1c1ccccc12)C1CCCCC1 | > 100 | 73.3 | –
CNC(=O)CCC12c3ccccc3C(CC1C#N)c1ccccc12 (configuration not stated) | > 100 | > 100 | –
COC(=O)C1=C(C(=O)OC)C2c3ccccc3C1c1ccccc12 | – | > 100 | Activity (DG-75 [8]): inactive
CCOC(=O)CCC12c3ccccc3C(CC1C#N)c1ccccc12 (configuration not stated) | > 100 | 29.3 | –
COC(=O)C(Cc1ccc(O)cc1)NC(=O)C1CC2c3ccccc3C1c1ccccc12 (configuration not stated) | 54.6 | 63 | –
N#CC1CC2c3ccccc3C1(C=O)c1ccccc12 (configuration not stated) | > 100 | 31.7 | –
CN1CCN(C(=O)C2CC3c4ccccc4C2c2ccccc23)CC1 (configuration not stated) | – | > 100 | –
CCOC(=O)C1=CC2c3ccccc3C1c1ccccc12 | – | > 100 | Activity (DG-75 [8]): inactive
CCN(CC)C(=O)C1C2c3ccccc3C(c3ccccc32)C1C(=O)N(CC)CC (configuration not stated) | – | > 100 | –
N#CC1CC2c3ccccc3C1(/C=N/O)c1ccccc12 (configuration not stated) | > 100 | 20.4 | –
COC(=O)C(CC(C)C)NC(=O)C1CC2c3ccccc3C1c1ccccc12 (configuration not stated) | – | > 100 | –
O=C(/C=C/c1c2ccccc2cc2ccccc12)N1CCCC1 | 32.5 | 18.7 | –
CCOC(=O)/C=C/c1c2ccccc2cc2ccccc12 | > 100 | 27.1 | –
CCOC(=O)N1CCN(C(=O)/C=C/c2c3ccccc3cc3ccccc23)CC1 | 11.6 | 5.4 | Activity [9]: 54.7%; Activity (HL-60 [4]): Active; Activity (DG-75 [10]): Active; Activity (HL-60 [5]): Active; Activity (MUTU-I [11]): Active; Activity (MUTU-I [6]): Active; Activity (PBMC): Non-toxic; Activity (HL-60 [7]): Active
CNCC12c3ccccc3C(CC1C#N)c1ccccc12 (configuration not stated) | > 100 | > 100 | –
CN(C(=O)C1CC2c3ccccc3C1(C=O)c1ccccc12)C1CCCCC1 (configuration not stated) | > 100 | 40.6 | Activity (HL-60 [4]): Active; Activity (HL-60 [5]): Active; Activity (HL-60 [7]): Active
c1ccc2c(c1)C1CC(CN3CCCCC3)C2c2ccccc21 (configuration not stated) | 69.9 | 65.6 | –
c1ccc2c(c1)C1CC(CN3CCOCC3)C2c2ccccc21 (configuration not stated) | 8.8 | 23.5 | –
c1ccc(NCC2CC3c4ccccc4C2c2ccccc23)cc1 (configuration not stated) | > 100 | > 100 | –
CN(C)C(=O)C1C2c3ccccc3C(c3ccccc32)C1C(=O)N(C)C (configuration not stated) | – | > 100 | –
CCOC(=O)/C=C/C12c3ccccc3C(CC1C#N)c1ccccc12 (configuration not stated) | > 100 | 45.6 | –
